Data from ChEMBL document CHEMBL4613231 (Bioorg Med Chem, 2020).

Assays:
[1] = target: T1, Tyrosyl-DNA phosphodiesterase 1 (Homo sapiens, UniProt Q9NUW8); experiment: Inhibition of TDP1 (unknown origin) using 5'-(5,6 FAM-AAC GTC AGG GTC TTC C- BHQ1)-3' as substrate measured for every 1 min by fluorescence based assay
Method in brief: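 TDP1 buffer (50 mM Tris-HCl pH 8.0, 50 mM NaCl, 7 mM β-mercaptoethanol) with FAM/BHQ1 quenched biosensor at 50 nM final and inhibitor over a concentration range. Started by adding TDP1 (1.5 nM), 26 °C, fluorescence (Ex485/Em520) read every 1 min. Linear-phase slope compared with DMSO control, IC50 taken from concentration-response curves, at least three independent experiments.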

[2] = target: T1, Tyrosyl-DNA phosphodiesterase 1; experiment: Inhibition of TDP1 (unknown origin) using 5'-(5,6 FAM-AAC GTC AGG GTC TTC C- BHQ1)-3' as substrate measured after 20 mins by gel-based assay
Method in brief: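 Reaction (200 μL) in TDP1 buffer (50 mM Tris-HCl pH 8.0, 50 mM NaCl, 7 mM β-mercaptoethanol) with FAM/BHQ1 biosensor oligo at 50 nM final and inhibitor at various concentrations. Started with TDP1 at 1.5 nM final, run 20 min at room temperature, stopped with loading buffer. Products separated by denaturing PAGE, scanned and quantified, and IC50 derived.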

[3] = (§1) Cytotoxicity against human T98G cells assessed as reduction in cell viability after 72 hrs by MTT assay; format: cell-based; details: T98G cells
Method in brief: (§2)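 Cells plated at ~2000 per well, grown 24h at 37 °C in IMDM (5% CO2), then exposed to compounds at 1, 5, 20 and 100 µM for 72h. Viable cells quantified by colorimetric MTT test; CC50 taken as mean of three independent experiments.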

[4] = (§3) Cytotoxicity against human MCF7 cells assessed as reduction in cell viability after 72 hrs by MTT assay; format: cell-based; details: MCF7 cells; method in brief: as §2
WI-38 [5] = experiment: (§4) Cytotoxicity against human WI38 cells assessed as reduction in cell viability after 72 hrs by MTT assay; format: cell-based; details: wi-38, 72 h; method in brief: as §2
T98G [6] = experiment: as §1; format: cell-based; details: t98g, 72 h; method in brief: as §2
MCF7 = experiment: as §3; format: cell-based; details: mcf7, 72 h; method in brief: as §2
A549 = experiment: Cytotoxicity against human A549 cells assessed as reduction in cell viability after 72 hrs by MTT assay; format: cell-based; details: a549, 72 h; method in brief: as §2
T98G [7] = experiment: Cytotoxicity against human T98G cells at 1 uM after 72 hrs in presence of topotecan by MTT assay; format: cell-based
WI-38 [8] = experiment: Cytotoxicity against human WI38 cells at 1 uM after 72 hrs in presence of topotecan by MTT assay; format: cell-based; details: wi-38, 72 h
[9] = as §4; format: cell-based, WI-38; details: WI-38 cells; method in brief: as §2

T1 sequence (Q9NUW8 whole entry): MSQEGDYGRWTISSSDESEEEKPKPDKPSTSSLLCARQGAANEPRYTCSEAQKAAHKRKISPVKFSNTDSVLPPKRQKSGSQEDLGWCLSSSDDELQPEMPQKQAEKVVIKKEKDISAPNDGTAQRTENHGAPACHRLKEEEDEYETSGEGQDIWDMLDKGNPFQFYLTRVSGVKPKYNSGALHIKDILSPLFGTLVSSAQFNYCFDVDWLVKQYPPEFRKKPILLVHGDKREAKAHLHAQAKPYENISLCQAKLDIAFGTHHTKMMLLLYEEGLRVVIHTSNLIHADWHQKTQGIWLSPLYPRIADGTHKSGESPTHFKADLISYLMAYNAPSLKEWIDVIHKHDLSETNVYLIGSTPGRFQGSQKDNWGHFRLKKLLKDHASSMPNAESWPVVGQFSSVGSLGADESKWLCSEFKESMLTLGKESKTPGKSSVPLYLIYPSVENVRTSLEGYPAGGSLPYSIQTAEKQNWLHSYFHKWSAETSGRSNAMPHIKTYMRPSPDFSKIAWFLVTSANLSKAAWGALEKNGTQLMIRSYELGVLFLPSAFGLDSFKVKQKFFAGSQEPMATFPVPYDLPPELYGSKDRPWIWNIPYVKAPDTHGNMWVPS

CCCc1cc(=O)oc2c(C)c(OCC(=O)NC(Cc3c[nH]c4ccc(O)cc34)C(=O)O)ccc12 (configuration not stated)
IC50 [1]: 5.6 µM

Cc1c(CC(=O)N[C@@H](CSCc2ccccc2)C(=O)O)c(=O)oc2c(C)c3occ(-c4ccc(F)cc4)c3cc12
IC50 [1]: 1.06 µM
IC50 [2]: 1.75 µM
CC50 at 72 h [3]: 66 µM
CC50 at 72 h [4]: 80 µM

O=C(NCCc1c[nH]c2ccccc12)c1cc2c([nH]c3ccccc32)c(-c2ccc3c(c2)OCO3)n1
IC50 [1]: 0.98 µM

O=c1cc(-c2cc3ccccc3oc2=O)c2ccc(OCc3cccc4ccccc34)cc2o1
IC50 [1]: 0.27 µM

CC(C)OCCCNC(=O)c1cc2c([nH]c3ccccc32)c(-c2ccc3c(c2)OCO3)n1
IC50 [1]: 3.1 µM

CC(C)C[C@H](N)C(=O)N1CCC(C(=O)N[C@@H](Cc2ccccc2)C(=O)NCc2ccccc2F)CC1
IC50 [1]: > 100 µM

O=C(COc1cc2oc(=O)cc(-c3ccccc3)c2cc1Cl)NC[C@H]1CC[C@H](C(=O)O)CC1
IC50 [1]: > 100 µM

O=C(NCCC1=CCCCC1)c1cc2c([nH]c3ccccc32)c(-c2ccc3c(c2)OCO3)n1
IC50 [1]: 1.3 µM

COc1ccc(-c2cc(=O)oc3cc(OCC(=O)N[C@H](C(=O)O)c4ccccc4)ccc23)cc1
IC50 [1]: 12.9 µM

Cc1c(CC(=O)NC(Cc2ccc(Cl)cc2)C(=O)O)c(=O)oc2c(C)c3occ(-c4ccc(F)cc4)c3cc12 (configuration not stated)
IC50 [1]: 0.85 µM

O=c1cc(-c2cc3ccccc3oc2=O)c2ccc(OCc3c(Cl)cccc3Cl)cc2o1
IC50 [1]: 0.099 µM
Activity (WI-38 [5]): Non-Toxic
Activity (T98G [6]): Non-Toxic
Activity (MCF7): Non-Toxic
Activity (A549): Non-Toxic
Activity (T98G [7]): Toxic
Activity (WI-38 [8]): Toxic

COc1cccc2cc(-c3cc(=O)oc4cc(OCC(C)=O)ccc34)c(=O)oc12
IC50 [1]: 7.6 µM

O=c1cc(-c2cc3ccccc3oc2=O)c2ccc(OCc3ccccc3Cl)cc2o1
IC50 [1]: 0.28 µM
CC50 at 72 h [3]: 16 µM

Cc1c(CCC(=O)N[C@@H](CSCc2ccccc2)C(=O)O)c(=O)oc2cc3oc4c(c3cc12)CCCC4
IC50 [1]: 15.4 µM

COc1cccc2cc(-c3cc(=O)oc4c(C)c(OCc5ccc(Cl)cc5)ccc34)c(=O)oc12
IC50 [1]: 0.36 µM
CC50 at 72 h [9]: 60 µM
CC50 at 72 h [3]: 16 µM
CC50 at 72 h [4]: 17 µM
Activity (T98G [7]): Toxic
Activity (WI-38 [8]): Toxic

Cc1c(Cc2ccccc2)c(=O)oc2cc(OCC(=O)N[C@@H](CSCc3ccccc3)C(=O)O)ccc12
IC50 [1]: 3.5 µM

Cc1oc2c(C)c3oc(=O)c(CC(=O)NCC(=O)O)c(C)c3cc2c1-c1ccccc1
IC50 [1]: > 100 µM
